How the values were obtained:
[1] = biological target: Hepatocyte growth factor receptor (Homo sapiens, UniProt P08581); test: Inhibition of c-Met (unknown origin) using poly (Glu, Tyr) 4:1 as substrate after 30 mins by HTRF assay
HT-29 [2] = test: Cytotoxicity against human HT-29 cells after 72 hrs by MTT assay; conditions: HT-29, 72 h
A549 [3] = test: Cytotoxicity against human A549 cells after 72 hrs by MTT assay; conditions: A549, 72 h
NCI-H460 = test: Cytotoxicity against human H460 cells after 72 hrs by MTT assay; format: functional, cell-based; conditions: NCI-H460, 72 h
Procedure, shortened: (§1)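 Cells grown in MEM with 10% FBS. About 4 × 10³ cells per well, incubated 24 h at 37°C in 5% CO₂. Compound added at the indicated final concentrations, then 72 h culture. MTT at […] final for 4 h at 37°C. Three independent experiments; IC50 reported as mean.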

U-87 MG [4] = test: Cytotoxicity against human U87MG cells after 72 hrs by MTT assay; format: functional, cell-based, U-87MG ATCC; procedure, shortened: as §1
HT-29 [5] = test: Potency index, ratio of foretinib IC50 to compound IC50 for human HT-29 cells; format: functional
A549 [6] = test: Potency index, ratio of foretinib IC50 to compound IC50 for human A549 cells; format: functional
[7] = Potency index, ratio of foretinib IC50 to compound IC50 for human H460 cells; format: functional
U-87 MG [8] = test: Potency index, ratio of foretinib IC50 to compound IC50 for human U87MG cells; format: functional, U-87MG ATCC
[9] = biological target: T1, Receptor-type tyrosine-protein kinase FLT3 (Homo sapiens, UniProt P36888); test: Inhibition of Flt-3 (unknown origin) using poly (Glu, Tyr) 4:1 as substrate after 30 mins by HTRF assay
T1 sequence (P36888 whole entry): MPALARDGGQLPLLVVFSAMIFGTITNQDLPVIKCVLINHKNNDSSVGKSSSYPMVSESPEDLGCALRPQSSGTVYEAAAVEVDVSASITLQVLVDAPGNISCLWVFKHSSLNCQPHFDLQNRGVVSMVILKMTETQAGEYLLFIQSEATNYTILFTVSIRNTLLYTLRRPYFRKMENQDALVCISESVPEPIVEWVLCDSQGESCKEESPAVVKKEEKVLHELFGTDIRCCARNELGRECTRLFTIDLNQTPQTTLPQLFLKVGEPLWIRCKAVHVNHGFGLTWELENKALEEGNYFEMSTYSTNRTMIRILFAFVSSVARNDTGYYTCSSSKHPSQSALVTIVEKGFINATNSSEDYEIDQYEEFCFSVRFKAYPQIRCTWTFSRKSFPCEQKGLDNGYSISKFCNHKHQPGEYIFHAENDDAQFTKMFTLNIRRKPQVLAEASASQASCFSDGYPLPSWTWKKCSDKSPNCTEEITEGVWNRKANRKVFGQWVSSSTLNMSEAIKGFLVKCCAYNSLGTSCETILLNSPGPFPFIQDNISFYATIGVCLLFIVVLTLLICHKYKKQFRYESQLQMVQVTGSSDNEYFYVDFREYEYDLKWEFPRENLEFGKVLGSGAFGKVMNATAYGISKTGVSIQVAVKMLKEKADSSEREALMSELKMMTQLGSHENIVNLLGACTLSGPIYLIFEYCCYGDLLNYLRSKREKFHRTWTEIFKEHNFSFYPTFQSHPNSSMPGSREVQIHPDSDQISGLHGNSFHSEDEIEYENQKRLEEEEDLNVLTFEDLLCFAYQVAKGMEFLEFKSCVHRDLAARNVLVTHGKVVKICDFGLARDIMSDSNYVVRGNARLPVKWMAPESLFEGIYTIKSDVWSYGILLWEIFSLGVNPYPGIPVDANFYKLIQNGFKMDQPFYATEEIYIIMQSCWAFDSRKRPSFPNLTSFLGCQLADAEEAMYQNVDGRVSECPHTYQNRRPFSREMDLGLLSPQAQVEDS
Procedure, shortened: (§2)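 Purified kinase protein added to start the reaction on preloaded poly(Glu,Tyr) 4:1 substrate at 20 µg/mL. ATP 10 mM solution in HEPES 50 mM pH 7.0 buffer with DTT, MgCl₂, MnCl₂ and 0.1% NaN₃. Compounds added in 1% DMSO. Reaction run 30 min at 25°C, stopped with Streptavidin-XL665 plus Tk antibody cryptate, read at 320/615 nm. Percent inhibition taken against enzyme-free and full-enzyme controls; IC50 from inhibition curves.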

[10] = biological target: Platelet-derived growth factor receptor beta (Homo sapiens, UniProt P09619); test: Inhibition of PDGFRbeta (unknown origin) using poly (Glu, Tyr) 4:1 as substrate after 30 mins by HTRF assay; procedure, shortened: as §2
[11] = biological target: Mast/stem cell growth factor receptor Kit (Homo sapiens, UniProt P10721); test: Inhibition of c-Kit (unknown origin) using poly (Glu, Tyr) 4:1 as substrate after 30 mins by HTRF assay; procedure, shortened: as §2
[12] = biological target: Vascular endothelial growth factor receptor 2 (Homo sapiens, UniProt P35968); test: Inhibition of VEGFR-2 (unknown origin) using poly (Glu, Tyr) 4:1 as substrate after 30 mins by HTRF assay; procedure, shortened: as §2
[13] = biological target: Epidermal growth factor receptor (Homo sapiens, UniProt P00533); test: Inhibition of EGFR (unknown origin) using poly (Glu, Tyr) 4:1 as substrate after 30 mins by HTRF assay; procedure, shortened: as §2
Chain of Epidermal growth factor receptor (P00533 whole entry): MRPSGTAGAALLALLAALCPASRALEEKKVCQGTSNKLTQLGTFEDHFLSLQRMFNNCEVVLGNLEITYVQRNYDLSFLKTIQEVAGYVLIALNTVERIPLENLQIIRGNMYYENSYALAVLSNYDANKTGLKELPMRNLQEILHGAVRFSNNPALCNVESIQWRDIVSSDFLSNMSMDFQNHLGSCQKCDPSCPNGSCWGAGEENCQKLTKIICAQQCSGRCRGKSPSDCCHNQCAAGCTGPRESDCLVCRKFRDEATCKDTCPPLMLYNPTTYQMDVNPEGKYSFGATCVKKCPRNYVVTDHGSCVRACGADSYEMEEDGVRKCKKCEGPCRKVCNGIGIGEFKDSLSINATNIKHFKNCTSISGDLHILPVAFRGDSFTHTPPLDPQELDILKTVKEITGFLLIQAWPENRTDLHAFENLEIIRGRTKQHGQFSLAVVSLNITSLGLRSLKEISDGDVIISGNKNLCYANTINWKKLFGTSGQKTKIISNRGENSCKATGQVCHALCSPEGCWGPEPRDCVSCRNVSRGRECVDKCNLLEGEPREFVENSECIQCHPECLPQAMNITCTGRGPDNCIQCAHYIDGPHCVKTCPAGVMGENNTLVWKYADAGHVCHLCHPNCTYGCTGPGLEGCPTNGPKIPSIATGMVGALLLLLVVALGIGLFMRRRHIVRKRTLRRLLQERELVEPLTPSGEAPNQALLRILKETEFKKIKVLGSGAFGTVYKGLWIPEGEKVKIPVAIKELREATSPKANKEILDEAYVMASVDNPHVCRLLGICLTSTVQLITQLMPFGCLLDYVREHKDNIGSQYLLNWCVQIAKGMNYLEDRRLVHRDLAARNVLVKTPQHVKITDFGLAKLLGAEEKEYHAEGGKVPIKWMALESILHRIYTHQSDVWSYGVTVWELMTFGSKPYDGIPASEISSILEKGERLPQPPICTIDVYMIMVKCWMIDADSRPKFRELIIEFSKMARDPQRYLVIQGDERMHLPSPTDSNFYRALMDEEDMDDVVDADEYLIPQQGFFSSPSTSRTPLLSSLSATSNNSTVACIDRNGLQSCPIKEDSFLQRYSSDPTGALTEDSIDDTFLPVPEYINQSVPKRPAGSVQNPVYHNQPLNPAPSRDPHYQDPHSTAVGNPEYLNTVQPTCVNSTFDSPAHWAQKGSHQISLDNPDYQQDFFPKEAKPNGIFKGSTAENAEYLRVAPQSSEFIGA

Chain of Hepatocyte growth factor receptor (P08581 whole entry): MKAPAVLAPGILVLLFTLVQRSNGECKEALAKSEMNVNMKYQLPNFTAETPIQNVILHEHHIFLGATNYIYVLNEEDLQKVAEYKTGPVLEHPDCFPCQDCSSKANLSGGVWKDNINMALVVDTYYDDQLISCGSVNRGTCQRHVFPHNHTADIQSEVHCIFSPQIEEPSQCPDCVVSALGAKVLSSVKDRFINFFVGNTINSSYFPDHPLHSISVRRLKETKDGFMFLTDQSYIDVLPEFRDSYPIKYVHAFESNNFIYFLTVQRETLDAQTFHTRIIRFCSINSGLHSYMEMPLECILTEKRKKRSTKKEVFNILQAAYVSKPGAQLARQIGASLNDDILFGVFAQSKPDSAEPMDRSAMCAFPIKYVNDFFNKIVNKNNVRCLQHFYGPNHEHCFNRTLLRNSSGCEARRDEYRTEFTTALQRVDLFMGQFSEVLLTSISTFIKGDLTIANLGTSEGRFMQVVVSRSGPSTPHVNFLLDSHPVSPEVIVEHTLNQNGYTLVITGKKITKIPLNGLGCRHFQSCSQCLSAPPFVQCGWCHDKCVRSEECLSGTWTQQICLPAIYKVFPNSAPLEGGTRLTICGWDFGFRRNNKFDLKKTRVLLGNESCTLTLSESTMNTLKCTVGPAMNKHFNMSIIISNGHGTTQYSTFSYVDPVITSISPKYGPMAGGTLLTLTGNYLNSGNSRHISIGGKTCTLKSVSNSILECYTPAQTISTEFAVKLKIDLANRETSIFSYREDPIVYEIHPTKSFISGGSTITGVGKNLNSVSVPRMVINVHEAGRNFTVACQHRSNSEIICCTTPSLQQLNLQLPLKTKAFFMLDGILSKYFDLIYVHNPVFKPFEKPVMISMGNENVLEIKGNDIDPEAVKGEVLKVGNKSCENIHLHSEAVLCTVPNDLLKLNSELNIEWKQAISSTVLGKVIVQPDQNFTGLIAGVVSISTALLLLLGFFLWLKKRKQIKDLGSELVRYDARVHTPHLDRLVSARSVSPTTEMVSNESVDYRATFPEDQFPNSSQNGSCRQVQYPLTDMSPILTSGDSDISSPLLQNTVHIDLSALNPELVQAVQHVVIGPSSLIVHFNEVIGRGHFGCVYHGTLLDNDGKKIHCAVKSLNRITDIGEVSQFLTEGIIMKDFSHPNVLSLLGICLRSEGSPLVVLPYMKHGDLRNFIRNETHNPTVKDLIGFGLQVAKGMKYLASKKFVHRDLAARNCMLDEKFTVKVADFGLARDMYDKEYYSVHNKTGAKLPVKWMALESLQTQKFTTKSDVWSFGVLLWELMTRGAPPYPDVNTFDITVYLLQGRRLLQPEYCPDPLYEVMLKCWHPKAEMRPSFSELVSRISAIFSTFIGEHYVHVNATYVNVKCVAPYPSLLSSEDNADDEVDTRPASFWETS
Chain of Vascular endothelial growth factor receptor 2 (P35968 whole entry): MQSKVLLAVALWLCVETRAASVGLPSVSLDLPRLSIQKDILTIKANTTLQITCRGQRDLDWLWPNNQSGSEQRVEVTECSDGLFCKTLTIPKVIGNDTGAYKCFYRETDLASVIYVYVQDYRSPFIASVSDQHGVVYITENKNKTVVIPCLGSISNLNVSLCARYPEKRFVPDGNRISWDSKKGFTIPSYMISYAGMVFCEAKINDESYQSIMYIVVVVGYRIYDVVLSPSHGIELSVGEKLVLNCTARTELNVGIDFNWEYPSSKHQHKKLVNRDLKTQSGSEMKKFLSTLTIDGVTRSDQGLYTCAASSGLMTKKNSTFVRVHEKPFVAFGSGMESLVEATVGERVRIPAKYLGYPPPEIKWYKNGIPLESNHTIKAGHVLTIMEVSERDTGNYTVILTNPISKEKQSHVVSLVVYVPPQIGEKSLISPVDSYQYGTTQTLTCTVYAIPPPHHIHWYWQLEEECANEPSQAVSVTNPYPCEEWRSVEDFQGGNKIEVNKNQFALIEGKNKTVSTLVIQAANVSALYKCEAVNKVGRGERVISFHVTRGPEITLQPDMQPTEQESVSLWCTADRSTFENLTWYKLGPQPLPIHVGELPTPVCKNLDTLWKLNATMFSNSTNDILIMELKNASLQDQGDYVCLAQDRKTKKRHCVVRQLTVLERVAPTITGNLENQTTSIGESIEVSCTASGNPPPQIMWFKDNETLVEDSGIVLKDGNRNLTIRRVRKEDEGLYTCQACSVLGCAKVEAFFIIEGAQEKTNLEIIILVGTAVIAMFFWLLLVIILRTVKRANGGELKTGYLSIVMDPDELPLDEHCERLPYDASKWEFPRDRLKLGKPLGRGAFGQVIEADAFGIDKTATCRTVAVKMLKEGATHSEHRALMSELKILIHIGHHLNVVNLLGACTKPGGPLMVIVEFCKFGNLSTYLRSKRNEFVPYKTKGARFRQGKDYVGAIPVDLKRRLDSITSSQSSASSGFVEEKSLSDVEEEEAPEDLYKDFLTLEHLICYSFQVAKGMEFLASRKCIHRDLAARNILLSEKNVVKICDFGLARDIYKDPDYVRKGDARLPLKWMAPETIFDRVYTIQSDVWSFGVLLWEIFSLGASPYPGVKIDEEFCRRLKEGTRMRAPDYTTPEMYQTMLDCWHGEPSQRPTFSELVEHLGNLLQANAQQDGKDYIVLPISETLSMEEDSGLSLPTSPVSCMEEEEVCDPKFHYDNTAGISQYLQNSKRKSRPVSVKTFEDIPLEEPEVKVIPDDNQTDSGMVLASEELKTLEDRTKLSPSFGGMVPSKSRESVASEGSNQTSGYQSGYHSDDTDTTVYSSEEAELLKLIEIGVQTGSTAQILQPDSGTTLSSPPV
Chain of Platelet-derived growth factor receptor beta (P09619 whole entry): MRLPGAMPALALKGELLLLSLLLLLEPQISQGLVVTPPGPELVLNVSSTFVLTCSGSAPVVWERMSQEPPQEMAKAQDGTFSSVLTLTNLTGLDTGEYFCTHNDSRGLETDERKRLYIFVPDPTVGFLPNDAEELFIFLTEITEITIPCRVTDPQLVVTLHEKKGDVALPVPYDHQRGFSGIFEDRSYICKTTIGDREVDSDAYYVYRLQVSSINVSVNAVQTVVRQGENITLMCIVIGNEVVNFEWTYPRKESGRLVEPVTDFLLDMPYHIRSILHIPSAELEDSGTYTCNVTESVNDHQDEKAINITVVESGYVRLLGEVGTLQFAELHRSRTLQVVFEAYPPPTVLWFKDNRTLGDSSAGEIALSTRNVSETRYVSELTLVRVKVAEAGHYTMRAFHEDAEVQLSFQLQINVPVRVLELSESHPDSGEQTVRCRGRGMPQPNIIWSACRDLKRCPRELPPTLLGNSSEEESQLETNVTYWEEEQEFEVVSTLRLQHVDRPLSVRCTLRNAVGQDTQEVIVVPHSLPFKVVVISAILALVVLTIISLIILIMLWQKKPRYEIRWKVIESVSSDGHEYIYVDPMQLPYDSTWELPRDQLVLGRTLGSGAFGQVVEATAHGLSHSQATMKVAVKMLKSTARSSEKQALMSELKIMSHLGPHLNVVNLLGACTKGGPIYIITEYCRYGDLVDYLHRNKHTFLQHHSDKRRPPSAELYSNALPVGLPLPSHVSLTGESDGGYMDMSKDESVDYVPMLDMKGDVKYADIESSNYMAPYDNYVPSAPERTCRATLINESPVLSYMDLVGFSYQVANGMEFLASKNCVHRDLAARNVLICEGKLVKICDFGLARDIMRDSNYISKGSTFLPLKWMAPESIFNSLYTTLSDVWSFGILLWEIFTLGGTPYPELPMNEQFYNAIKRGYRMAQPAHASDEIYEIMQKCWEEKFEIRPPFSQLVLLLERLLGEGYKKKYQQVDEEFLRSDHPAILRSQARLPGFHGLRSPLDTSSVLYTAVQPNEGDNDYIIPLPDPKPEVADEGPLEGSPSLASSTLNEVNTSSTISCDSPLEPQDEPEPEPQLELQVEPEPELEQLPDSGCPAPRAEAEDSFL

| IC50 [1] | SMILES | also measured |
| --- | --- | --- |
| 1.06 nM | Cc1cc(=O)n(-c2ccc(F)cc2)nc1C(=O)Nc1ccc(Oc2ccnc3[nH]ccc23)c(F)c1 | IC50 (HT-29 [2]): 39 nM; IC50 (A549 [3]): 46 nM; IC50 (NCI-H460): 91 nM; IC50 (U-87 MG [4]): 760 nM; Ratio IC50 (HT-29 [5]): 6.4; Ratio IC50 (A549 [6]): 7.8; Ratio IC50 [7]: 3.2; Ratio IC50 (U-87 MG [8]): 1.3; IC50 [9]: 1.32 nM; IC50 [10]: 3.26 nM; IC50 [11]: 318 nM; IC50 [12]: 672 nM; IC50 [13]: 725 nM |
| 15.3 nM | Cc1cc(=O)n(-c2cccc(F)c2)nc1C(=O)Nc1ccc(Oc2ccnc3c2ccn3C)cc1 | IC50 (HT-29 [2]): 320 nM; IC50 (A549 [3]): 410 nM; IC50 (NCI-H460): 320 nM; IC50 (U-87 MG [4]): 8820 nM |
| 14.4 nM | Cc1cc(=O)n(-c2ccccc2F)nc1C(=O)Nc1ccc(Oc2ccnc3c2ccn3C)cc1 | – |
| 11.6 nM | Cc1cc(=O)n(-c2cccc(F)c2)nc1C(=O)Nc1ccc(Oc2ccnc3[nH]ccc23)cc1 | IC50 (HT-29 [2]): 210 nM; IC50 (A549 [3]): 420 nM; IC50 (NCI-H460): 190 nM; IC50 (U-87 MG [4]): 3420 nM |
| 18.3 nM | COc1ccc(-n2nc(C(=O)Nc3ccc(Oc4ccnc5[nH]ccc45)c(F)c3)c(C)cc2=O)cc1 | – |
| 29.3 nM | Cc1cc(=O)n(-c2cccc(C(F)(F)F)c2)nc1C(=O)Nc1ccc(Oc2ccnc3c2ccn3C)c(F)c1 | IC50 (HT-29 [2]): 360 nM; IC50 (A549 [3]): 620 nM; IC50 (NCI-H460): 520 nM; IC50 (U-87 MG [4]): 2310 nM |
| 32.2 nM | Cc1cc(=O)n(-c2cccc(C(F)(F)F)c2)nc1C(=O)Nc1ccc(Oc2ccnc3c2ccn3C)cc1 | – |
| 10.5 nM | Cc1cc(=O)n(-c2cccc(Br)c2)nc1C(=O)Nc1ccc(Oc2ccnc3c2ccn3C)cc1 | – |
| 41.3 nM | Cc1ccc(C)c(-n2nc(C(=O)Nc3ccc(Oc4ccnc5c4ccn5C)cc3)c(C)cc2=O)c1 | – |
| 8.42 nM | Cc1cc(=O)n(-c2ccc(F)cc2)nc1C(=O)Nc1ccc(Oc2ccnc3[nH]ccc23)cc1 | IC50 (HT-29 [2]): 140 nM; IC50 (A549 [3]): 230 nM; IC50 (NCI-H460): 160 nM; IC50 (U-87 MG [4]): 5460 nM |
| 19.1 nM | Cc1ccccc1-n1nc(C(=O)Nc2ccc(Oc3ccnc4[nH]ccc34)cc2)c(C)cc1=O | – |
| 5.02 nM | Cc1cc(=O)n(-c2ccccc2F)nc1C(=O)Nc1ccc(Oc2ccnc3[nH]ccc23)c(F)c1 | – |
| 12.6 nM | Cc1cc(=O)n(-c2ccccc2F)nc1C(=O)Nc1ccc(Oc2ccnc3[nH]ccc23)cc1 | – |
| 56.3 nM | Cc1cc(=O)n(-c2ccc(Cl)cc2Cl)nc1C(=O)Nc1ccc(Oc2ccnc3[nH]ccc23)cc1 | – |
| 11.2 nM | Cc1cc(=O)n(-c2ccccc2C(F)(F)F)nc1C(=O)Nc1ccc(Oc2ccnc3[nH]ccc23)c(F)c1 | – |
| 33.5 nM | Cc1ccc(C)c(-n2nc(C(=O)Nc3ccc(Oc4ccnc5[nH]ccc45)cc3)c(C)cc2=O)c1 | – |

| IC50 [1] | SMILES | also measured |
| --- | --- | --- |
| 49.2 nM | Cc1cc(=O)n(-c2ccc(Cl)cc2Cl)nc1C(=O)Nc1ccc(Oc2ccnc3c2ccn3C)cc1 | – |
| 22.4 nM | Cc1cc(=O)n(-c2ccc(Cl)cc2Cl)nc1C(=O)Nc1ccc(Oc2ccnc3[nH]ccc23)c(F)c1 | – |
| 18.2 nM | Cc1cc(=O)n(-c2ccc(Br)cc2F)nc1C(=O)Nc1ccc(Oc2ccnc3[nH]ccc23)c(F)c1 | – |
| 10.3 nM | Cc1ccccc1-n1nc(C(=O)Nc2ccc(Oc3ccnc4[nH]ccc34)c(F)c2)c(C)cc1=O | – |
| 45.3 nM | Cc1cc(=O)n(-c2ccc(F)c(Cl)c2)nc1C(=O)Nc1ccc(Oc2ccnc3c2ccn3C)cc1 | – |
| 18.3 nM | Cc1cc(=O)n(-c2ccccc2)nc1C(=O)Nc1ccc(Oc2ccnc3[nH]ccc23)cc1 | – |
| 5.61 nM | Cc1cc(=O)n(-c2cccc(F)c2)nc1C(=O)Nc1ccc(Oc2ccnc3[nH]ccc23)c(F)c1 | – |
| 46.3 nM | Cc1cc(=O)n(-c2ccccc2C(F)(F)F)nc1C(=O)Nc1ccc(Oc2ccnc3c2ccn3C)cc1 | – |
| 46.9 nM | COc1ccc(-n2nc(C(=O)Nc3ccc(Oc4ccnc5[nH]ccc45)cc3)c(C)cc2=O)cc1 | – |
| 41.2 nM | Cc1cc(=O)n(-c2ccc(Br)cc2F)nc1C(=O)Nc1ccc(Oc2ccnc3[nH]ccc23)cc1 | – |
| 35.3 nM | Cc1cc(=O)n(-c2cccc(C(F)(F)F)c2)nc1C(=O)Nc1ccc(Oc2ccnc3[nH]ccc23)cc1 | – |
| 9.21 nM | Cc1cc(=O)n(-c2ccc(F)cc2)nc1C(=O)Nc1ccc(Oc2ccnc3c2ccn3C)cc1 | – |
| 42.2 nM | Cc1cc(=O)n(-c2ccc(F)c(Cl)c2)nc1C(=O)Nc1ccc(Oc2ccnc3[nH]ccc23)cc1 | – |
| 39.5 nM | Cc1cc(=O)n(-c2ccccc2C(F)(F)F)nc1C(=O)Nc1ccc(Oc2ccnc3[nH]ccc23)cc1 | – |
| 36.2 nM | Cc1cc(=O)n(-c2ccc(Br)cc2F)nc1C(=O)Nc1ccc(Oc2ccnc3c2ccn3C)cc1 | – |
| 19.5 nM | Cc1cc(=O)n(-c2ccccc2)nc1C(=O)Nc1ccc(Oc2ccnc3c2ccn3C)cc1 | – |

From ChEMBL document CHEMBL4033630, “Discovery of novel 7-azaindole derivatives bearing dihydropyridazine moiety as c-Met kinase inhibitors” (Eur J Med Chem, 2017)
